Here are results for 21 molecules from ChEMBL document CHEMBL3392961, “Synthesis and in vitro characterization of cinnoline and benzimidazole analogues as phosphodiesterase 10A inhibitors” (Bioorg Med Chem Lett, 2015).

Test [1] deals with cAMP and cAMP-inhibited cGMP 3',5'-cyclic phosphodiesterase 10A (Homo sapiens, UniProt Q9Y233). The test is described as follows: Inhibition of human recombinant PDE10A catalytic domain pre-incubated for 5 mins before [3H]cAMP substrate addition and measured 20 mins post substrate addition by scintillation proximity assay. A general note: In a scintillation proximity assay essentially only radioactivity close to the scintillant gives light.

The target of test [2] is cGMP-inhibited 3',5'-cyclic phosphodiesterase 3A (Homo sapiens, UniProt Q14432). The test can be described thus: Inhibition of human recombinant PDE3A pre-incubated for 5 mins before [3H]cAMP substrate addition and measured 20 mins post substrate addition by scintillation proximity assay. A digest of the protocol:
(§1)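 Scintillation proximity assay on a fixed amount of recombinant human PDE enzyme, run across varying inhibitor concentrations. The tritiated cyclic nucleotide substrate was used at 1/3 of Km. Background was subtracted, counts were plotted against inhibitor concentration, and IC50 was fitted by non-linear regression. Values are mean ± SD from at least three experiments.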

Test [3] concerns the target cGMP-inhibited 3',5'-cyclic phosphodiesterase 3B (Homo sapiens, UniProt Q13370). The test can be described thus: Inhibition of human recombinant PDE3B pre-incubated for 5 mins before [3H]cAMP substrate addition and measured 20 mins post substrate addition by scintillation proximity assay. A digest of the protocol:
as §1

For test [4], the target named is 3',5'-cyclic-AMP phosphodiesterase 4B (Homo sapiens, UniProt Q07343). The test is described as follows: Inhibition of human recombinant PDE4B pre-incubated for 5 mins before [3H]cAMP substrate addition and measured 20 mins post substrate addition by scintillation proximity assay. A digest of the protocol: as §1
Test [5] concerns the target 3',5'-cyclic-AMP phosphodiesterase 4A (Homo sapiens, UniProt P27815). The test can be described thus: Inhibition of human recombinant PDE4A pre-incubated for 5 mins before [3H]cAMP substrate addition and measured 20 mins post substrate addition by scintillation proximity assay. Summed up: as §1

As a reminder, the IC50 is the concentration that gives 50% inhibition.

Molecules are shown by their SMILES. Some results are limits rather than exact numbers.

Chain of cGMP-inhibited 3',5'-cyclic phosphodiesterase 3A (Q14432 whole entry): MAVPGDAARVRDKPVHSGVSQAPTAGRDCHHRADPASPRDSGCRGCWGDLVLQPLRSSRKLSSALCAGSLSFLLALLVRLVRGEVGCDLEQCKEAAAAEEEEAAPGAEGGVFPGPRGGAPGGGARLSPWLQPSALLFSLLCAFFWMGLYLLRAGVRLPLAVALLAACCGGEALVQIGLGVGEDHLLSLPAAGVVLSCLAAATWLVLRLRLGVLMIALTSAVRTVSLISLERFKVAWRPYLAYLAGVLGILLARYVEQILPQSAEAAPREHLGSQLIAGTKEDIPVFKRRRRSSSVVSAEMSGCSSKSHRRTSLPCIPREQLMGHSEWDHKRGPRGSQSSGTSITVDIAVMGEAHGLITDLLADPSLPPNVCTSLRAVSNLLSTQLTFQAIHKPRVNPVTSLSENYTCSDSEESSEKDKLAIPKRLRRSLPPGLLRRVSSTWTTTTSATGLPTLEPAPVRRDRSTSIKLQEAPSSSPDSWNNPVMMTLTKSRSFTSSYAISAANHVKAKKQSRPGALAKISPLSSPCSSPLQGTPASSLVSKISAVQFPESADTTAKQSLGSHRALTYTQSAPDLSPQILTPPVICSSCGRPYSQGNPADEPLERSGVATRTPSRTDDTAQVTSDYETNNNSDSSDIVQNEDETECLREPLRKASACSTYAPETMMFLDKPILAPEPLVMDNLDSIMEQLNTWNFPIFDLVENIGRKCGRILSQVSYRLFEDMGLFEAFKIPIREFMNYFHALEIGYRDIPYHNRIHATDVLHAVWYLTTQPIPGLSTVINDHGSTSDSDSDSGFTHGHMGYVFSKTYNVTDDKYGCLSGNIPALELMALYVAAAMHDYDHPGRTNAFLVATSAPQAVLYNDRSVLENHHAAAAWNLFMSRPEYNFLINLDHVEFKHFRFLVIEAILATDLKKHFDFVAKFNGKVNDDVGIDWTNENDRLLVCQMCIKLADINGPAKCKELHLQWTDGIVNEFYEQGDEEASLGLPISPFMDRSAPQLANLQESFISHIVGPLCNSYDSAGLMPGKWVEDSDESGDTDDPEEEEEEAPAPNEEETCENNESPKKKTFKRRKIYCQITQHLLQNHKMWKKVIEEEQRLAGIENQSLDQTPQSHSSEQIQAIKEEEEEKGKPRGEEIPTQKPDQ
Chain of 3',5'-cyclic-AMP phosphodiesterase 4B (Q07343 whole entry): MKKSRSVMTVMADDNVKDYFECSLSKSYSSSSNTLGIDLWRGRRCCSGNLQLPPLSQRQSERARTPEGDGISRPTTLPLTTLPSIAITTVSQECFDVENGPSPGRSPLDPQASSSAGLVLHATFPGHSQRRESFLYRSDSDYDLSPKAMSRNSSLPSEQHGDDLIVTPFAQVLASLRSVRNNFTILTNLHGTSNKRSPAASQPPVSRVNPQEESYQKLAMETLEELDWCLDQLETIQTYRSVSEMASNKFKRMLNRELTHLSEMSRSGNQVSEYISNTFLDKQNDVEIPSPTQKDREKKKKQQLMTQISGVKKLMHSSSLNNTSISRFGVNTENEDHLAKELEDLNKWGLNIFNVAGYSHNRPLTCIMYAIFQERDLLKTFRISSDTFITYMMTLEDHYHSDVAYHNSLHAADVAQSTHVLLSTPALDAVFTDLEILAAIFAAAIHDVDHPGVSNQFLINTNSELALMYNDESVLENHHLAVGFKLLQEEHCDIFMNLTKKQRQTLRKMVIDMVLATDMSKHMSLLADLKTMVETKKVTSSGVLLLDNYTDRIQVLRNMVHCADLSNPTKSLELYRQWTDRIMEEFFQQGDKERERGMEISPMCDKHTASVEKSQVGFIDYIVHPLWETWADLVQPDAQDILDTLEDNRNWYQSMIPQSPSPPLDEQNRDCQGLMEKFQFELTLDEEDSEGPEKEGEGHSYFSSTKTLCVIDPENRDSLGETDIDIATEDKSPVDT
Chain of cAMP and cAMP-inhibited cGMP 3',5'-cyclic phosphodiesterase 10A (Q9Y233 whole entry, the tested form may be a part): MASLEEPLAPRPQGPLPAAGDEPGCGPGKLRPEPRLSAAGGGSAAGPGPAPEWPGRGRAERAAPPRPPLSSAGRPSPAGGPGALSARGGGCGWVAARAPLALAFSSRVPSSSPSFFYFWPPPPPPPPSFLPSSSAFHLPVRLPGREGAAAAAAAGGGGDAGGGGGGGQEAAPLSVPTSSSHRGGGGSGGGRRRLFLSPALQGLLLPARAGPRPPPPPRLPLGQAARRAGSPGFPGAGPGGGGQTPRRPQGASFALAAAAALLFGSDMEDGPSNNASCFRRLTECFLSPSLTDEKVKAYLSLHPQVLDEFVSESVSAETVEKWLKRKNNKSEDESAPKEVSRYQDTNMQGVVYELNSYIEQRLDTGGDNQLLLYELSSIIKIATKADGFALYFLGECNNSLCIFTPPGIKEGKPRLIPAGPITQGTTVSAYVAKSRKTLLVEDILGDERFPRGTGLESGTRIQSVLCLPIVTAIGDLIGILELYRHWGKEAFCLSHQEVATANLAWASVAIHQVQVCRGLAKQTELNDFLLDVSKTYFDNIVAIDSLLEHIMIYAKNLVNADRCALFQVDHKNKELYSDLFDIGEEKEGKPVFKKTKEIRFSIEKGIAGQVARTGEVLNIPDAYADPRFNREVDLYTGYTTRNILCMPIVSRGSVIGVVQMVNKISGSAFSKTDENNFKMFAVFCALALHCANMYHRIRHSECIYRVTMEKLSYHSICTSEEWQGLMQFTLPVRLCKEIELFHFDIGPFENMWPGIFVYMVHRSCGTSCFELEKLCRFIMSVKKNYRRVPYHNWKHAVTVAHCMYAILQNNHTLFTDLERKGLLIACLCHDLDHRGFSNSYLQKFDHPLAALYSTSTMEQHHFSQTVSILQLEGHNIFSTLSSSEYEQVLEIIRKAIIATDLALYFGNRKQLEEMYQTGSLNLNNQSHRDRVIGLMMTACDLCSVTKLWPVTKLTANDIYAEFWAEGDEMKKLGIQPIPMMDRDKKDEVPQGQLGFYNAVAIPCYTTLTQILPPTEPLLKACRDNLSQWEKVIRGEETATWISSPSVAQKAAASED
Chain of 3',5'-cyclic-AMP phosphodiesterase 4A (P27815 whole entry): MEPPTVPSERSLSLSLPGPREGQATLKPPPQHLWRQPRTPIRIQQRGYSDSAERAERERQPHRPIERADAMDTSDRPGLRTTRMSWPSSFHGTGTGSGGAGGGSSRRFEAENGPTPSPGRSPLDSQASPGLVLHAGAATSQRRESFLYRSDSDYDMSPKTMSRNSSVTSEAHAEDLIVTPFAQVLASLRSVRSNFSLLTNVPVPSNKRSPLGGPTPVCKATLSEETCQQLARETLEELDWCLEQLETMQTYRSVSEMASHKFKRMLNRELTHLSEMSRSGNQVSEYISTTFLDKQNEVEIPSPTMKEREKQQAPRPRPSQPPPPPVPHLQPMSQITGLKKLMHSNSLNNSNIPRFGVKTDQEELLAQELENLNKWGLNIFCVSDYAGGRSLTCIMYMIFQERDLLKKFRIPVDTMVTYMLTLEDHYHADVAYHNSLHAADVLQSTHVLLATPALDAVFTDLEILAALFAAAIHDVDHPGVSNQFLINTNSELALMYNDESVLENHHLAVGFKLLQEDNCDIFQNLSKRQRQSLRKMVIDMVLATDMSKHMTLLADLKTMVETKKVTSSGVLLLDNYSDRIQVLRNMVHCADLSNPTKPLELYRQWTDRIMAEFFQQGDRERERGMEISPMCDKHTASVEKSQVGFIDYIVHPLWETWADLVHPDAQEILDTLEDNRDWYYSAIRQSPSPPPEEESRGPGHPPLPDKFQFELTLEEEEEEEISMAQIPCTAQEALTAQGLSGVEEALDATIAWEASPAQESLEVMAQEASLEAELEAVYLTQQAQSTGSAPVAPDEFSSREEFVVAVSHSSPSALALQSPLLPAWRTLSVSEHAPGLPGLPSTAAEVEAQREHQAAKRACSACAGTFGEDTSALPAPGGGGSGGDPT
Chain of cGMP-inhibited 3',5'-cyclic phosphodiesterase 3B (Q13370 whole entry): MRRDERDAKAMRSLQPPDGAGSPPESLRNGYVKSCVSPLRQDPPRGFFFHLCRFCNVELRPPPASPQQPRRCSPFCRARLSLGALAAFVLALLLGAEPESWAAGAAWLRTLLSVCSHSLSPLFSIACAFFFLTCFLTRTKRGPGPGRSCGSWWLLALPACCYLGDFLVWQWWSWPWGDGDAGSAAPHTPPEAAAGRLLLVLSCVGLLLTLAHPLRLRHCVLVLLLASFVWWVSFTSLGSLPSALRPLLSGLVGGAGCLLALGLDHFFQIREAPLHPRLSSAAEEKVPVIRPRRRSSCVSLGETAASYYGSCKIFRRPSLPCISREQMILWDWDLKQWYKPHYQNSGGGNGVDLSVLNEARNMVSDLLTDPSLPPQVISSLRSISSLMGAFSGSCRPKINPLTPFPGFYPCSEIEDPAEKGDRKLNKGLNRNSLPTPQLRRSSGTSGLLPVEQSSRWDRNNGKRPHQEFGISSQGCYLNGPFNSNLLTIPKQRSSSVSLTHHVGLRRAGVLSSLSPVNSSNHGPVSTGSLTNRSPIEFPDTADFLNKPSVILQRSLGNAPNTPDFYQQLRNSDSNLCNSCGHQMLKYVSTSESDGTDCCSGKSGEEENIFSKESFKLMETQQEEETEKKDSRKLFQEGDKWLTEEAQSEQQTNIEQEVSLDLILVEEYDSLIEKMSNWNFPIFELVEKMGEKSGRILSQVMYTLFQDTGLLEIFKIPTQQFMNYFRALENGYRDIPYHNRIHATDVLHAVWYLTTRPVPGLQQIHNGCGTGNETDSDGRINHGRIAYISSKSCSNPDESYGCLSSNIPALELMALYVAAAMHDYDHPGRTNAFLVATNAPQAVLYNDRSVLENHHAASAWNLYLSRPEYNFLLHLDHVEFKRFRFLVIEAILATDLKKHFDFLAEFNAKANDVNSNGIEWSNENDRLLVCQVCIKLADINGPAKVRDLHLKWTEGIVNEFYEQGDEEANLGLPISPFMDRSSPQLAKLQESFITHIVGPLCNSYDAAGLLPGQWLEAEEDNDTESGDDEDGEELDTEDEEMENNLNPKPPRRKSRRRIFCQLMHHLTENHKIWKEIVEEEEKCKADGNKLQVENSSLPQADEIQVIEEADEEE

For `COc1cc2nncc(-c3ccc(N4CCC(O)(c5cccnc5)CC4)nc3)c2cc1OC`, the IC50 in test [1] (read-out: IC50) is 0.014 µM.

With `COc1cc2c(-c3cnc(N4CCC(O)(c5ccc(F)nc5)CC4)c(C)c3)cnnc2cc1OCc1ccc2ccccc2n1`, in test [1] (read-out: IC50), the IC50 came to 0.518 µM. For the molecule `Cc1cc(-c2cnnc3cc4c(cc23)OCO4)cnc1N1CCC(O)(c2ccc(F)nc2)CC1`, in test [1], the IC50 result is recorded as “Not Active”. As to `Cn1c(C(=O)c2ccc(Oc3ncccc3-c3cccnc3)cc2)nc2ccccc21`, the IC50 in test [2] was 167 µM; in test [1] (read-out: IC50), 0.00373 µM; in test [3] it was 234 µM; in test [4], 25.9 µM; in test [5], 40.3 µM. Regarding `Cn1c(C(=O)c2ccc(Oc3ncccc3C(=O)c3ccccc3)cc2)nc2ccccc21`, the IC50 result in test [1] is “Not Active”. `COc1cc2nncc(-c3cnc(N4CCC(O)(c5ccc(F)nc5)CC4)c(C)c3)c2cc1OC`: the IC50 in test [2] was 3.7 µM; in test [1] (read-out: IC50), 0.00286 µM; in test [3], 6.54 µM; in test [4], 30.6 µM; in test [5] it was 25.4 µM. `COc1ccc(C(=O)c2cccnc2Oc2ccc(C(=O)c3nc4ccccc4n3C)cc2)cc1`: in test [1], the IC50 result is recorded as “Not Active”.

For the molecule `COc1cc2c(-c3cnc(N4CCC(O)(c5ccc(F)nc5)CC4)c(C)c3)cnnc2cc1OCc1ccccc1`, the IC50 in test [1] (read-out: IC50) was 0.35 µM.

On to `COc1cc2c(-c3ccc(N4CCC(C)(O)CC4)nc3)cnnc2cc1O`, for which the half-inhibitory concentration (IC50) in test [1] (read-out: IC50) was found to be 10.8 µM. For `COc1cc2c(-c3cnc(N4CCC(O)(c5ccc(F)nc5)CC4)c(C)c3)cnnc2cc1OCCCF`, in test [1] (read-out: IC50), the IC50 is 0.0793 µM.

Consider `CC(=O)N1CCC(C(=O)c2cccnc2Oc2ccc(C(=O)c3nc4ccccc4n3C)cc2)CC1`, for which the IC50 in test [1] (read-out: IC50) was greater than 1.9 µM.

On to `Cn1c(C(=O)c2ccc(Oc3ncccc3-c3ccccc3)cc2)nc2ccccc21`, for which, in test [1] (read-out: IC50), the IC50 was 0.0186 µM. Regarding `COc1cc2nncc(-c3cnc(N4CCC(O)(c5cccnc5)CC4)c(Cl)c3)c2cc1OC`, the IC50 in test [1] (read-out: IC50) is 0.00552 µM. For the molecule `COc1cc2c(-c3ccc(N4CCC(O)(c5cccnc5)CC4)nc3)cnnc2cc1O`, the IC50 in test [1] (read-out: IC50) is 6.62 µM.

For `COc1cc2nncc(-c3cnc(N4CCC(O)(c5ccc(Cl)nc5)CC4)c(C)c3)c2cc1OC`, the concentration for half-maximal inhibition (IC50) in test [1] (read-out: IC50) came out at 0.0098 µM.

With `COc1cc2c(-c3ccc(N4CCC(O)(c5cccnc5)CC4)nc3)cnnc2cc1OCc1ccccc1`, the IC50 in test [1] (read-out: IC50) came to 1.55 µM.

Turning to `COc1cc2nncc(-c3cnc(N4CCC(O)(c5cccnc5)CC4)c(C)c3)c2cc1OC`, the IC50 in test [2] was 3.07 µM; in test [1] (read-out: IC50) it was 0.00152 µM; in test [3], 4.11 µM; in test [4] it was 8.73 µM; in test [5] it was 7.83 µM.

With `COc1ccc(-c2cccnc2Oc2ccc(C(=O)c3nc4ccccc4n3C)cc2)cc1`, in test [1] (read-out: IC50), the IC50 stood at 0.008 µM. `Cc1cc(-c2cnnc3ccccc23)cnc1N1CCC(O)(c2ccc(F)nc2)CC1`: in test [1], the IC50 entry is given as “Not Active”. On to `COc1cc2nncc(-c3ccc(N4CCC(C)(O)CC4)nc3)c2cc1OC`, for which, in test [1] (read-out: IC50), the concentration for half-maximal inhibition (IC50) is 0.0184 µM. Same read-out and setting: then `COc1cc2c(-c3ccc(N4CCC(C)(O)CC4)nc3)cnnc2cc1OCc1ccccc1`, with 4.25 µM.
